Results from ChEMBL document CHEMBL1137078, “Carbamoylphosphonates, a new class of in vivo active matrix metalloproteinase inhibitors. 1. Alkyl- and cycloalkylcarbamoylphosphonic acids” (J Med Chem, 2004).
Calls of active or inactive are those of the source. No cut-off for these calls is given here.

Columns and labels:
Neutrophil collagenase = Neutrophil collagenase (Homo sapiens, UniProt P22894); test: In vitro inhibitory activity against recombinant matrix metalloprotease-8 was determined
In short: (§1)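 Commercial recombinant MMP-1, -2, -3, -8 or -9 at four levels (1-50 ng) incubated 3 h with their respective substrates. Compounds at four to six concentrations (0.1-100 µM). Colorimetric change read on an ELISA reader. IC50 calculated from the kinetic data.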

Stromelysin-1 = Stromelysin-1 (Homo sapiens, UniProt P08254); test: In vitro inhibitory activity against recombinant matrix metalloprotease-3 was determined; in short: as §1
Interstitial collagenase = molecular target: T1, Interstitial collagenase (Homo sapiens, UniProt P03956); test: In vitro inhibitory activity against recombinant matrix metalloprotease-1 was determined; in short: as §1
T1 sequence (P03956 whole entry): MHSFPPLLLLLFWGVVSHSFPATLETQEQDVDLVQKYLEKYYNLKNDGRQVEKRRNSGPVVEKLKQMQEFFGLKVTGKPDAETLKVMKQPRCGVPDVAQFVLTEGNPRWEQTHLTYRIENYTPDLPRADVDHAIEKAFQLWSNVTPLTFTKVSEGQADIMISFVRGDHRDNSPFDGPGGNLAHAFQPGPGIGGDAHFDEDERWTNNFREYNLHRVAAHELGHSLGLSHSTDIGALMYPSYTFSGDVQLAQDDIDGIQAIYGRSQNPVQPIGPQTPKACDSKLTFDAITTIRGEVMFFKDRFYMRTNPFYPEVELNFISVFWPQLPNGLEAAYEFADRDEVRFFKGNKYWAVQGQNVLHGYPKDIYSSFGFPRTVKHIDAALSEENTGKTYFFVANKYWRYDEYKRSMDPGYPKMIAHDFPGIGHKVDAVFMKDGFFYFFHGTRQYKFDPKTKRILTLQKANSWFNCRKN

NIH3T3 = test: In vitro inhibition of invasion of NIH 3T3 cells across the reconstituted basement membrane by the compound at 50 uM concentration in Boyden chamber chemoinvasion assay; Inactive; type: functional, cell-based; settings: Mus musculus
[1] = molecular target: Matrix metalloproteinase-9 (Homo sapiens, UniProt P14780); test: In vitro inhibitory activity against recombinant matrix metalloprotease-9 was determined; in short: as §1
[2] = molecular target: 72 kDa type IV collagenase (Homo sapiens, UniProt P08253); test: In vitro inhibitory activity against recombinant matrix metalloprotease-2 was determined; in short: as §1
Homo sapiens = species on record: Homo sapiens; test: In vitro inhibition of endothelial capillary tube formation by the compound at 50 uM concentration; type: functional
In short: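 Endothelial cells plated on a thin Matrigel layer with angiogenic factor (bFGF/VEGF), incubated 4-6 h to form tubelike structures. Compounds added at 5 concentrations (100, 50, 25, 10, 5 µM). Tube formation quantified by image analysis. Value is % inhibition at 50 µM.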

B16-F10 = test: Inhibition of lung metastasis formation after 3 weeks treatment with 50 mg/kg of compound in mice injected with 50000 B16F10 tumor cells into the tail vein; type: functional; settings: Mus musculus, 504 h
In short: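 Experimental metastasis in mice: 50 000 B16F10 melanoma cells injected into the tail vein. Compound given ip daily at 50 mg/kg for 3 weeks. Mice sacrificed at day 21, lungs fixed, and surface tumor foci counted. Value is % inhibition of lung metastasis formation.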

Sequence of Stromelysin-1 (P08254 whole entry): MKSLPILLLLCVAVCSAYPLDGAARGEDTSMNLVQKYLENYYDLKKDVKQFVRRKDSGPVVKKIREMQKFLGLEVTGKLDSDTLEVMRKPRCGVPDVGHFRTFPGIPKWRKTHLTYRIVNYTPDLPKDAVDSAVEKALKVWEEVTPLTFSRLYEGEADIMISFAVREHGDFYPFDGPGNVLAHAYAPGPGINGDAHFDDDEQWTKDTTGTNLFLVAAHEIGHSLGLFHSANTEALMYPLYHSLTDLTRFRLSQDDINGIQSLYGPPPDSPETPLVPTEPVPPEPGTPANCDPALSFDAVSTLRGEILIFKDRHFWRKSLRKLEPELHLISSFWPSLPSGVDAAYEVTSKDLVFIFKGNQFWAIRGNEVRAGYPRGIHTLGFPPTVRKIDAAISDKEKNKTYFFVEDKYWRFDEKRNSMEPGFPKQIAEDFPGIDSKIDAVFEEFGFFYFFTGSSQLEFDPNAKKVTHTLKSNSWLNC
Sequence of Matrix metalloproteinase-9 (P14780 whole entry): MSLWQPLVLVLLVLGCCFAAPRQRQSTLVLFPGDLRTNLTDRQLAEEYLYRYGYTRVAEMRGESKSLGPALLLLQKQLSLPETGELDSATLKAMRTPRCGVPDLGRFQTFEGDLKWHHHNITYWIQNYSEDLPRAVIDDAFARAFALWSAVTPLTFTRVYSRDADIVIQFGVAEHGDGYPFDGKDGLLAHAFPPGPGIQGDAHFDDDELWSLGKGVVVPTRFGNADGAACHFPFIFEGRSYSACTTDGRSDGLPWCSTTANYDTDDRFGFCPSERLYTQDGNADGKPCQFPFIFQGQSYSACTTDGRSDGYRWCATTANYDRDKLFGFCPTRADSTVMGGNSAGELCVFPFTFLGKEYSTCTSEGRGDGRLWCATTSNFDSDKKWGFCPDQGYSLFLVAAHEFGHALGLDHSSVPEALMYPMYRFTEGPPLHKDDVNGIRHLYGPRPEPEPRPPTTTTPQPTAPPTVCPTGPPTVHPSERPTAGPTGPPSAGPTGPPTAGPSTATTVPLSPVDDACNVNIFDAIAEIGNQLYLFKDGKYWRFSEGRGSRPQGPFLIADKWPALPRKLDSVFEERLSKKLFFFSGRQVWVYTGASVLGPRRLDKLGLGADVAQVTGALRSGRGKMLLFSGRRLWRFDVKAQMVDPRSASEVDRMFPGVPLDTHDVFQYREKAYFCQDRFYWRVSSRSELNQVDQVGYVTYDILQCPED
Sequence of Neutrophil collagenase (P22894 whole entry): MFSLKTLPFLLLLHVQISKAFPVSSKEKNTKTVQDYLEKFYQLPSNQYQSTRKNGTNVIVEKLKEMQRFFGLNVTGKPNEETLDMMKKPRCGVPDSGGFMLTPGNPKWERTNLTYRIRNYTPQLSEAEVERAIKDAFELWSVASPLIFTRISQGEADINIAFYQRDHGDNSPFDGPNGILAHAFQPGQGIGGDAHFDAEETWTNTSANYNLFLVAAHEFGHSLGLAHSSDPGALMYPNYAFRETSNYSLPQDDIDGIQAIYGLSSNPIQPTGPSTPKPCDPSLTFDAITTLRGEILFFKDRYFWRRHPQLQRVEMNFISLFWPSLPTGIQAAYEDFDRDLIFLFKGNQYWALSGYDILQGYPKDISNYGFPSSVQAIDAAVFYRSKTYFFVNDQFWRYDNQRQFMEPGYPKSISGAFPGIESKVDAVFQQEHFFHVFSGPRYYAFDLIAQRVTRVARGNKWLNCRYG
Sequence of 72 kDa type IV collagenase (P08253 whole entry): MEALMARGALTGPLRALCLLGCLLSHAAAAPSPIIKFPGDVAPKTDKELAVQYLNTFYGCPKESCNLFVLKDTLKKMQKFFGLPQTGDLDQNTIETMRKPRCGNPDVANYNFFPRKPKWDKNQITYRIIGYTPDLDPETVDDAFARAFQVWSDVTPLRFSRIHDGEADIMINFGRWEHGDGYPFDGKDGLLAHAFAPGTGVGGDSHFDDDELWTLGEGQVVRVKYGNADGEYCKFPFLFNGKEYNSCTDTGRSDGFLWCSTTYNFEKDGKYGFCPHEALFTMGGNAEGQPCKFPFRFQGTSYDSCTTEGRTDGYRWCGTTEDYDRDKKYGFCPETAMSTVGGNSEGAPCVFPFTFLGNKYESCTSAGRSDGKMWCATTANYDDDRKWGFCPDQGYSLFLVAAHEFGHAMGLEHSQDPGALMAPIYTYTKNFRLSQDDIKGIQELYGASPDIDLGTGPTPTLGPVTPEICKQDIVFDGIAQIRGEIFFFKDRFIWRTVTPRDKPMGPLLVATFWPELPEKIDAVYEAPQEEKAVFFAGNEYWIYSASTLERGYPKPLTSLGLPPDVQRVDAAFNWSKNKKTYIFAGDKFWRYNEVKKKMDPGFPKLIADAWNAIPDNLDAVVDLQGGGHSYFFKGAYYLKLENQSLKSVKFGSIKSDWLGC

SMILES | IC50 (Neutrophil collagenase) | IC50 (Stromelysin-1) | IC50 (Interstitial collagenase) | inhibition (NIH3T3) | IC50 [1] | IC50 [2] | inhibition (Homo sapiens) | inhibition in vivo at 50 mg/kg (B16-F10)
CC(C)CCNC(=O)P(=O)(O)O.NC1CCCCC1 | 50 µM | > 100 µM | > 100 µM | inactive | > 100 µM | 30 µM |  | 
CCC(CC)NC(=O)P(=O)(O)O | 10 µM | > 100 µM | 80 µM |  | > 100 µM | 3 µM |  | 
O=C(N1CCCCC1)P(=O)(O)O | > 100 µM | 90 µM | 70 µM | inactive | 0.5 µM | 1 µM |  | 
CCC(C)NC(=O)P(=O)(O)O (configuration not stated) | > 100 µM | 80 µM | 40 µM |  | > 100 µM | 3 µM | 20% | 
O=C(N1CCOCC1)P(=O)(O)O | 30 µM | 1 µM | 50 µM | inactive | > 100 µM | > 100 µM |  | 
O=C(NC1CCC1)P(=O)(O)O [(CYCLOBUTYLAMINO)CARBONYLPHOSPHONIC ACID] | 0.04 µM | > 100 µM | > 100 µM |  | > 100 µM | 0.15 µM |  | 60%
O=C(NC1CCCCCC1)P(=O)(O)O [(CYCLOHEPTYLAMINO)CARBONYLPHOSPHONIC ACID] | > 100 µM | > 100 µM | > 100 µM |  | > 100 µM | 4 µM | 45% | 69%
O=C(NC1CCCCC1)P(=O)(O)O [(CYCLOHEXYLAMINO)CARBONYLPHOSPHONIC ACID] | > 100 µM | 3 µM | 0.1 µM |  | > 100 µM |  | 50% | 37%
O=C(NC1CCCCCCC1)P(=O)(O)O [(CYCLOOCTYLAMINO)CARBONYLPHOSPHONIC ACID] | 4 µM | > 100 µM | > 100 µM |  | > 100 µM | 1 µM | 25% | 
O=C(NC1CCCC1)P(=O)(O)O [(CYCLOPENTYLAMINO)CARBONYLPHOSPHONIC ACID] | > 100 µM | > 100 µM | 0.5 µM |  | > 100 µM |  | 70% | 72%
O=C(NC1CC1)P(=O)(O)O [(CYCLOPROPYLAMINO)CARBONYLPHOSPHONIC ACID] | 0.2 µM | > 100 µM | > 100 µM |  | > 100 µM | 0.5 µM |  | 
CCCCN(CCCC)C(=O)P(=O)(O)O [(DIBUTYLAMINO)CARBONYLPHOSPHONIC ACID] | 90 µM | 30 µM | 70 µM | inactive | > 100 µM | 50 µM |  | 
CCN(CC)C(=O)P(=O)(O)O [(DIETHYLAMINO)CARBONYLPHOSPHONIC ACID] | 70 µM | 30 µM | 30 µM | inactive | > 100 µM | 1 µM |  | 
CCNC(=O)P(=O)(O)O [(ETHYLAMINO)CARBONYLPHOSPHONIC ACID] | 30 µM | 100 µM | 50 µM |  | 3 µM | 5 µM |  | 
CC(C)NC(=O)P(=O)(O)O [(ISOPROPYLAMINO)CARBONYLPHOSPHONIC ACID] | 50 µM | > 100 µM | 50 µM |  | 2 µM | 1 µM | 55% | 40%
CNC(=O)P(=O)(O)O [(METHYLAMINO)CARBONYLPHOSPHONIC ACID] | 20 µM | 90 µM | > 100 µM |  | > 100 µM | 0.02 µM |  | 55%
CCCNC(=O)P(=O)(O)O [(PROPYLAMINO)CARBONYLPHOSPHONIC ACID] | > 100 µM | 50 µM | 20 µM |  | 20 µM | 0.3 µM |  | 
CC(C)CNC(=O)P(=O)(O)O.NC1CCCCC1 [CYCLOHEXANAMINIUM HYDROGEN (ISOBUTYLAMINO)CARBONYLPHOSPHONATE] | 1 µM | > 100 µM | 40 µM | inactive | > 100 µM | > 100 µM |  | 
O=C(NCC1CCCCC1)P(=O)(O)O [CYCLOHEXYLMETHYLCARBAMOYLPHOSPHONIC ACID] | 80 µM | 1 µM | 30 µM |  |  |  | 53% | 69%
CCOP(=O)(O)C(=O)NC1CCCCC1 [LITHIUM ETHYL (CYCLOHEXYLAMINO)CARBONYLPHOSPHONATE] | > 100 µM | > 100 µM | 1.5 µM |  | > 100 µM | 30 µM |  | 
O=C(NCCc1ccccc1)P(=O)(O)O [PHENETHYLCARBAMOYLPHOSPHONIC ACID] | > 100 µM | 90 µM | 80 µM |  | > 100 µM | 20 µM |  | 
CCCCNC(=O)P(=O)(O)O [SODIUM HYDROGEN (BUTYLAMINO)CARBONYLPHOSPHONATE] | > 100 µM | > 100 µM | 25 µM |  | > 100 µM | 2 µM | 20% | 
